Results on 27 compounds are retold here after ChEMBL document CHEMBL1138362, “Dihydro-alkylthio-benzyl-oxopyrimidines as inhibitors of reverse transcriptase: synthesis and rationalization of the biological data on both wild-type enzyme and relevant clinical mutants” (J Med Chem, 2007).

For assay [1], the system named is Human immunodeficiency virus type 1 reverse transcriptase (Human immunodeficiency virus 1), Q72547 [Y181I]. Put plainly: Antiviral activity against HIV1 reverse transcriptase Y181I mutant.
Assay [2] addresses Human immunodeficiency virus type 1 reverse transcriptase (Human immunodeficiency virus 1) (UniProt Q72547). Put plainly: Antiviral activity against wild type HIV1 reverse transcriptase.
Assay [3] deals with Human immunodeficiency virus 1. Put plainly: Antiviral activity against HIV1 with reverse transcriptase K103N mutation in MT4 cells after 5 days by MTT method. In kind it is functional, organism-based. The following applies: Human immunodeficiency virus 1, MT4, 120 h. Put shortly:
(§1)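 MT-4 cells from the NIH AIDS Reagent Program were infected with mutant HIV-1 (K103N or Y188L, from the MRC Centralised Facility) in the presence of graded drug concentrations. Mock-infected cells were used for cytotoxicity. Viable cells were counted by MTT colorimetry at day 5 post-infection.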

Assay [4] deals with Human immunodeficiency virus 1. Kind of assay: Antiviral activity against wild type HIV1 NL4-3 in MT4 cells after 5 days by MTT method. Type of assay: functional, organism-based. The note with it: Human immunodeficiency virus 1, NL4-3, MT4, 120 h. Put shortly:
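MT-4 lymphoid cells, infected with HIV-1 or mock-infected (for cytotoxicity), held with a range of drug concentrations; viable cells scored at day 5 post-infection by tetrazolium (MTT) colorimetry.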

For assay [5], the system named is Human immunodeficiency virus 1. Kind of assay: Antiviral activity against HIV1 with reverse transcriptase Y188L mutation in MT4 cells after 5 days by MTT method. In kind it is functional, organism-based. The note with it: Human immunodeficiency virus 1, MT4, 120 h. An outline of the steps: as §1
For orientation: Tetrazolium dyes change colour on reduction, which living cells bring about.

Assay [6] deals with Human immunodeficiency virus 1. Put plainly: Antiviral activity against HIV1 with reverse transcriptase Y181C mutation in MT4 cells after 5 days by MTT method. The note with it: Human immunodeficiency virus 1, MT4, 120 h. In kind it is functional, organism-based.
Assay [7] has as its system Human immunodeficiency virus 1 [K103N]. Kind of assay: Antiviral activity against HIV1 reverse transcriptase K103N mutant.

Structures are written as SMILES. Bounds are passed on as bounds.

As a reminder, the EC50 is the concentration that produces a half-maximal response. A low value points to greater potency. Consider `COc1ccc(/C=C/CSc2nc(C(C)c3c(F)cccc3F)c(C)c(=O)[nH]2)cc1` (centres undefined), for which the results for the ID50 in assay [1], in assay [2] and in assay [7] were above 20 µM, 0.292 µM and 3.7 µM, respectively. Also, the EC50 was 0.26 µM in assay [3], 0.2 nM in assay [4], 0.07 µM in assay [5] and 0.13 µM in assay [6].

Consider `Cc1c(Cc2c(F)cccc2F)nc(SCC(=O)c2ccc([N+](=O)[O-])cc2)[nH]c1=O`, for which the results for the ID50 in assay [1], in assay [2] and in assay [7] were above 20 µM, 0.95 µM and above 20 µM, respectively. The EC50 is above 58 µM in assay [3], 370 nM in assay [4], above 58 µM in assay [5] and 4.18 µM in assay [6].

Consider `Cc1c(Cc2c(Cl)cccc2Cl)nc(SC/C=C/c2ccc(N(C)C)cc2)[nH]c1=O`, for which the results for the ID50 in assay [1], in assay [2] and in assay [7] were above 20 µM, 0.778 µM and above 20 µM, respectively. Further, the EC50 is above 54.4 µM in assay [3], above 54400 nM in assay [4], above 54.4 µM in assay [5] and above 54.4 µM in assay [6].

Regarding `Cc1c(C(C)c2c(Cl)cccc2Cl)nc(SC/C=C/c2ccc([N+](=O)[O-])cc2)[nH]c1=O` (centres undefined), the values for the ID50 in assay [1], in assay [2] and in assay [7] were above 20 µM, 0.102 µM and above 20 µM, respectively. The EC50 is above 41 µM in assay [3], 480 nM in assay [4], above 41 µM in assay [5] and above 41 µM in assay [6].

For the compound `Cc1c(C(C)c2c(Cl)cccc2Cl)nc(SCc2ccc(C#N)cc2)[nH]c1=O` (centres undefined), the ID50 in assay [1] was above 20 µM; in assay [2], 0.02 µM; in assay [7], above 20 µM. Further, the results for the concentration giving a half-maximal response (EC50) in assay [3] and in assay [4] were 11.6 µM and 160 nM, respectively.

With `CCc1c(C(C)c2c(F)cccc2F)nc(SC/C=C/c2ccc(OC)cc2)[nH]c1=O` (centres undefined), the ID50 was above 20 µM in assay [1], 0.016 µM in assay [2] and 0.4 µM in assay [7]. The EC50 was found to be 1.02 µM in assay [3], 0.2 nM in assay [4], 0.63 µM in assay [5] and 0.7 µM in assay [6].

As for `COc1ccc(COCCSc2nc(Cc3c(Cl)cccc3Cl)c(C)c(=O)[nH]2)cc1`, the values for the ID50 in assay [1], in assay [2] and in assay [7] were above 20 µM, 0.063 µM and 56 µM, respectively. Moreover, the half-maximal effective concentration (EC50) in assay [3] was 3.44 µM; in assay [4], 21 nM; in assay [5], 1.72 µM; in assay [6] it was 3.01 µM.

With `COc1ccc(C#CCSc2nc(C(C)c3c(Cl)cccc3Cl)c(C)c(=O)[nH]2)cc1` (centres undefined), the ID50 in assay [1] was above 20 µM; in assay [2], 0.005 µM; in assay [7], above 20 µM. Further, the half-maximal effective concentration (EC50) is above 54.5 µM in assay [3], 500 nM in assay [4], 24.8 µM in assay [5] and 33.5 µM in assay [6].

Take `COc1ccc(C#CCSc2nc(Cc3c(Cl)cccc3Cl)c(C)c(=O)[nH]2)cc1`: the ID50 in assay [1] is above 20 µM; in assay [2] it was 0.01 µM; in assay [7], above 20 µM. Moreover, the half-maximal effective concentration (EC50) was above 56.2 µM in assay [3], 2470 nM in assay [4] and above 56.2 µM in assay [5].

As to `CCc1c(Cc2c(F)cccc2F)nc(SCCc2ccc(OC)cc2)[nH]c1=O`, the ID50 in assay [1] is above 20 µM; in assay [2], 0.022 µM; in assay [7] it was above 20 µM. Also, the EC50 in assay [3] was 1.92 µM; in assay [4], 0.2 nM; in assay [5], above 60.1 µM; in assay [6], 2.78 µM.

`CCc1c(Cc2c(Cl)cccc2Cl)nc(SC/C=C/c2ccc([N+](=O)[O-])cc2)[nH]c1=O`: the ID50 in assay [1] was above 20 µM; in assay [2], 2.5 µM; in assay [7], above 20 µM. For the same compound, the concentration giving a half-maximal response (EC50) in assay [3] was above 32.1 µM; in assay [4], 610 nM; in assay [5], above 32.1 µM; in assay [6] it was 4.2 µM.

Turning to `Cc1c(C(C)c2c(F)cccc2F)nc(SC/C=C/c2ccc(C#N)cc2)[nH]c1=O` (centres undefined), the ID50 in assay [1] was above 20 µM; in assay [2], 0.161 µM; in assay [7] it was above 20 µM. Further, the concentration giving a half-maximal response (EC50) in assay [3] was above 59.1 µM; in assay [4], 140 nM; in assay [5], above 59.1 µM; in assay [6], above 59.1 µM.

With `COc1ccc(COCCSc2nc(Cc3c(F)cccc3F)c(C)c(=O)[nH]2)cc1`, the ID50 in assay [1] is above 20 µM; in assay [2], 0.197 µM; in assay [7], above 20 µM. The concentration for a half-maximal effect (EC50) in assay [3] was above 55.9 µM; in assay [4] it was 1200 nM; in assay [5], above 55.9 µM; in assay [6] it was above 55.9 µM.

For the compound `COc1ccc(COCCSc2nc(C(C)c3c(Cl)cccc3Cl)c(C)c(=O)[nH]2)cc1` (centres undefined), the ID50 in assay [1] was above 20 µM; in assay [2], 0.022 µM; in assay [7], 57.3 µM. The 50% effective concentration (EC50) in assay [3] was found to be 6.47 µM; in assay [4], 63 nM; in assay [5], 2.5 µM; in assay [6], 8.98 µM.

With `CCc1c(Cc2c(F)cccc2F)nc(SCc2ccc([N+](=O)[O-])cc2)[nH]c1=O`, the ID50 in assay [1] is above 20 µM; in assay [2], 0.07 µM; in assay [7], above 20 µM. Further, the EC50 in assay [3] was 10.6 µM; in assay [4], 74 nM; in assay [5], above 60 µM; in assay [6], 2.13 µM.

Regarding `Cc1c(C(C)c2c(F)cccc2F)nc(SCc2ccc(C#N)cc2)[nH]c1=O` (centres undefined), the ID50 in assay [1] was above 20 µM; in assay [2], 0.01 µM; in assay [7], 0.7 µM. Further, the half-maximal effective concentration (EC50) in assay [3] is 0.73 µM; in assay [4], 7.8 nM; in assay [5], 0.68 µM; in assay [6] it was 1.55 µM.

For the compound `Cc1c(Cc2c(Cl)cccc2Cl)nc(SC/C=C/c2ccc([N+](=O)[O-])cc2)[nH]c1=O`, the ID50 in assay [1] is above 20 µM; in assay [2] it was 3.81 µM; in assay [7] it was above 20 µM. The EC50 in assay [3] was above 10.8 µM; in assay [4] it was above 10800 nM; in assay [5], above 10.8 µM; in assay [6] it was above 10.8 µM.

`CC(=O)Oc1ccc(CSc2nc(Cc3c(F)cccc3F)c(C)c(=O)[nH]2)cc1`: the results for the ID50 in assay [1], in assay [2] and in assay [7] were above 20 µM, 48 µM and above 20 µM, respectively. Moreover, the concentration for a half-maximal effect (EC50) in assay [3] was above 60.1 µM; in assay [4], 22900 nM; in assay [5], above 60.1 µM; in assay [6], above 60.1 µM.

For the compound `CCC(c1nc(SCc2ccc(OC)cc2)[nH]c(=O)c1C)c1c(F)cccc1F` (centres undefined), the ID50 in assay [1] is above 20 µM; in assay [2], 0.047 µM; in assay [7], above 20 µM. Also, the EC50 in assay [3] is 6.13 µM; in assay [4], 1.9 nM; in assay [5], 1.46 µM; in assay [6], 5.02 µM.

As for `COc1ccc(/C=C/Sc2nc(C(C)c3c(Cl)cccc3Cl)c(C)c(=O)[nH]2)cc1` (centres undefined), the ID50 was above 20 µM in assay [1], 0.02 µM in assay [2] and above 20 µM in assay [7]. The EC50 is above 55.9 µM in assay [3], 16200 nM in assay [4], above 55.9 µM in assay [5] and above 55.9 µM in assay [6].

Regarding `COc1ccc(CSc2nc(C(C)c3c(F)cccc3F)c(C)c(=O)[nH]2)cc1` (centres undefined), the figures for the ID50 in assay [1], in assay [2] and in assay [7] were above 20 µM, 0.003 µM and 45 µM, respectively. Further, the concentration giving a half-maximal response (EC50) in assay [3] was 0.55 µM; in assay [4], 0.025 nM; in assay [5], 0.95 µM; in assay [6], 0.3 µM.

Take `COc1ccc(/C=C/Sc2nc(Cc3c(Cl)cccc3Cl)c(C)c(=O)[nH]2)cc1`: the ID50 in assay [1] was above 20 µM; in assay [2], 1.98 µM; in assay [7], above 20 µM. In addition, the concentration giving a half-maximal response (EC50) in assay [3] is above 57.7 µM; in assay [4], above 57700 nM; in assay [5], above 57.7 µM; in assay [6], above 57.7 µM.

Consider `COc1ccc(CCSc2nc(C(C)c3c(Cl)cccc3Cl)c(C)c(=O)[nH]2)cc1` (centres undefined), for which the ID50 in assay [1] is above 20 µM; in assay [2], 0.593 µM; in assay [7] it was above 20 µM. The concentration giving a half-maximal response (EC50) in assay [3] is 6.57 µM; in assay [4], 0.2 nM; in assay [5] it was 8.17 µM; in assay [6], 3.76 µM.

For the compound `Cc1c(Cc2c(Cl)cccc2Cl)nc(S/C=C/c2ccc(F)cc2)[nH]c1=O`, the ID50 in assay [1], in assay [2] and in assay [7] was above 20 µM each time. In addition, the EC50 was 11.9 µM in assay [3], above 59400 nM in assay [4], above 59.4 µM in assay [5] and above 59.4 µM in assay [6].

For `CCc1c(Cc2c(Cl)cccc2Cl)nc(SC/C=C/c2ccc(C#N)cc2)[nH]c1=O`, the figures for the ID50 in assay [1], in assay [2] and in assay [7] were above 20 µM, 0.188 µM and above 20 µM, respectively. For the same compound, the EC50 in assay [3] is above 54.8 µM; in assay [4] it was 1730 nM; in assay [5], above 54.8 µM.

As to `CCc1c(Cc2c(Cl)cccc2Cl)nc(SC/C=C/c2ccc(OC)cc2)[nH]c1=O`, the ID50 in assay [1] is above 20 µM; in assay [2], 0.056 µM; in assay [7], above 20 µM. For the same compound, the EC50 in assay [3] was above 0.19 µM; in assay [4] it was 1.5 nM; in assay [5], above 0.19 µM; in assay [6] it was above 0.19 µM.

On to `COc1ccc(CSc2nc(C(C)c3c(Cl)cccc3Cl)c(C)c(=O)[nH]2)cc1` (centres undefined), for which the ID50 in assay [1] was above 20 µM; in assay [2], 0.77 µM; in assay [7] it was above 20 µM. Besides, the EC50 in assay [3] turned out to be 6.72 µM; in assay [4] it was 1.1 nM; in assay [6], 1.73 µM.
